# Runt-CBFb FRET: Runt domain-CBFb interaction inhibition. Cerulean-Runt/Venus-CBFb FRET ratio 530/480, 1 h. inhibition, % at 20 µM. Q01196+Q13951. 220,000 compounds, 0.46% hits;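 active = inhibition over about 50% at 20 µM in the single-dose screen, limit read from the data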;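 also: 0% = DMSO wells and 100% = excess unlabeled CBFb competitor control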
#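 Assay system: Cerulean-Runt domain / Medium: Tris 50 mM pH 7.5, KCl, K2SO4, 0.01% BSA / Timing: protein complex preformed 1 h, compound exposure 1 h, room temperature, dark / Measured by: FRET, excitation 422 nm, emission at 530 and 480 nm / Evaluation: loss of energy transfer signal / Control set: 5 µM unlabeled CBFb as full-inhibition high control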
# TbHK1 inh: blocks Trypanosoma brucei hexokinase 1 activity | recombinant TbHK1, G6PDH-coupled NADH A340 | inhibition, % at 10 µM | 220,000 compounds, 0.11% hits;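 active = inhibition of 50% or more in the single-dose primary screen; inactive = inhibition below 50%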
# Hck Nef HTS: blocks Nef-activated human Hck kinase; Recombinant Hck-YEEI plus Nef, Z-Lyte FRET kinase assay; 220,000 compounds, 0.68% hits; P08631; AID 463187; inhibition, % at 20 µM;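 active = Hck-Nef kinase inhibition above about 50%, limit read from the data; inactive = inhibition below that limit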;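 also: 0% = DMSO with Hck plus Nef and 100% = Hck alone without Nef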
# RanGTP-Impb inh: disruptors of Ran-importin-beta complex formation – biochemical, FRET, CFP-Ran, YFP-importin-beta, homogeneous, primary screen | cell-free CFP-Ran/YFP-importin-beta FRET ratio | inhibition, % (test concentration not listed) | 300,000 compounds, 1.1% hits;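 active = more than half of the replicate wells show a fall in the fluorescence ratio signal beyond about 16%, limit read from the data, passing the limit was not always enough; inconclusive = exactly half of the replicate wells pass the set limit; inactive = fewer than half of replicates pass the limit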;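 also: 0% = DMSO wells and 100% = Ran loaded with GDP instead of GTP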
# p97 inhibitor: blocks human p97 ATPase activity; P55072; recombinant p97 ATPase, Kinase-Glo ATP luminescence, 3 h; inhibition, % at 8 µM; 220,000 compounds, 0.42% hits; in the data active = inhibition above about 15%;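 also: 0% = DMSO vehicle and 100% = wells lacking enzyme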
# Runt-SMMHC FRET: Runt domain-CBFb-SMMHC interaction inhibition. AID 1434. inhibition, % at 20 µM. 220,000 compounds, 0.74% hits. Q01196+Q13951. Cerulean-Runt/Venus-CBFb-SMMHC FRET ratio 530/480, 1 h;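 active = mean inhibition across duplicate retests at 20 µM reaching about 50%, limit read from the data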;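 also: 0% = DMSO wells and 100% = wells with excess untagged CBFb-SMMHC; inhibitors lower the FRET ratio by blocking Runt binding to CBFb-SMMHC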
# Hck Nef conf: confirmation of Hck-Nef kinase inhibitors; shares compounds with Hck Nef HTS; Recombinant Hck-YEEI:Nef, Z-Lyte FRET kinase assay; calls only at 10 µM; 1,300 compounds, 28% hits;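 active = average inhibition of at least 50%, with Z-scores no higher than 3 in both the phospho-tyrosine peptide and fluorescence counterscreens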
# * = called active by the depositor; i = inactive; u = inconclusive; x = no result given; + = active, no number. In the library only some 2.1% were active in any assay of this set; here they are far more common.
SMILES,Runt-CBFb FRET,TbHK1 inh,Hck Nef HTS,RanGTP-Impb inh,p97 inhibitor,Runt-SMMHC FRET,Hck Nef conf
CCNC(=S)N/N=C/c1ccc(OCC(=O)Nc2ccc(OC)cc2)c(OC)c1,-1.9,-6.2,3.6,3.1,-2.5,-1.3,x
NC(=O)c1nn(-c2ccc(Oc3ccccc3)cc2)c(=O)cc1O,-0.9,1.1,82.2*,-3.0,8.1,13.5,+
OCCNc1nc(-c2ccccc2)c2ccccc2n1,9.5,-16.2,8.4,0.8,1.8,10.5,x
COc1ccccc1CCC(=O)NNC(=O)c1ccc(Br)cc1,x,x,x,-0.5,x,x,x
N=C1/C(=C/c2ccc(-c3cccc(C(=O)O)c3)o2)C(=O)N=C2SC=C(c3ccccc3)N12,-34.6,20.3,90.6*,-7.1,12.8,-97.1,+
COc1ccc(NC(=O)Cn2nc(C(=O)O)c3ccccc3c2=O)cc1Cl,x,x,x,3.3,x,x,x
CCN(CC)S(=O)(=O)c1ccc(C(=O)Nn2cnnc2)cc1,x,x,x,-1.8,x,x,x
COc1cccc(N2CC(C(=O)Nc3nnc(SCC(=O)Nc4cc(C)on4)s3)CC2=O)c1 (configuration not stated),-8.8,3.2,52.0*,-4.1,3.4,-5.8,+
COc1ccc(C(=O)NC(C)CCc2ccccc2)c(O)c1 (configuration not stated),x,x,x,6.7,x,x,x
CCCc1cc(=O)oc2cc(OCC(=O)NCCCN3CCCC3=O)ccc12,x,x,x,2.3,x,x,x
Cc1onc(-c2ccccc2)c1C(=O)Nc1sc2c(c1C#N)CCC2,8.6,-4.0,17.9,46.3*,1.0,7.2,x
COc1ccc(NS(=O)(=O)c2cccc(C(=O)N/N=C(\C)c3ccc(-n4ccnc4)cc3)c2)cc1,1.9,-37.4,59.0*,-1.8,2.5,-7.9,i
Nc1cccc2c1C(=O)N(CCOc1ccccc1F)C2=O,x,x,x,42.0*,x,x,x
O=C(c1ccc2[nH]c(=O)c(=O)[nH]c2c1)N1CCN(c2ccccc2)CC1,x,x,x,-0.5,x,x,x
CCc1ccc(S(=O)(=O)Nc2cc(SCC(=O)O)c(O)c3ccccc23)cc1,25.7,3.8,18.1,0.1,7.0,6.0,x
N#Cc1ccc(CSc2nnc(NC(=O)c3ccc4ncsc4c3)s2)cc1,-6.1,-7.8,68.2*,2.0,2.0,-48.9,i
Cc1ccnc(NC(=O)c2ccc(Cl)c(NC(=O)CCc3ccccc3)c2)c1,0.1,0.7,4.3,23.6*,-0.1,-2.4,x
COc1ccc(Nc2ccnc(Nc3ccc(OC)cc3)n2)cc1,-3.1,0.9,88.3*,5.0,6.3,2.4,+
CCn1nc(NC(=O)CC(C)C)c2cc3ccc(C)cc3nc21,x,x,x,9.9,x,x,x
CCN(CC)CC(C)(C)COC(=O)c1oc2ccccc2c1C,0.3,-0.8,11.3,1.4,2.5,1.6,x
O=C(N/N=C/c1ccc(-c2ccc(Cl)c(C(=O)O)c2)o1)c1cc2c(ccc3ccccc32)o1,12.7,-30.6,71.7*,8.0,5.4,80.3*,+
O=C(CNC(=O)c1ccc(Br)o1)Nc1cccc(S(=O)(=O)N2CCOCC2)c1,x,x,x,0.7,x,x,x
N=c1c(C(=O)NC2CCCCC2)cc2c(=O)n3ccccc3nc2n1Cc1ccccc1,x,x,x,180.1*,x,x,x
COC(=O)N/N=C/c1ccc(-c2ccc(Cl)cc2Cl)o1,-1.9,-45.1,15.5,4.0,2.2,-2.5,x
Cc1ccc(NC(=O)CSCC(=O)N2CCCc3ccccc32)cc1,x,x,x,1.1,x,x,x
SMILES,Runt-CBFb FRET,TbHK1 inh,Hck Nef HTS,RanGTP-Impb inh,p97 inhibitor,Runt-SMMHC FRET,Hck Nef conf
O=Cc1cc(N=Nc2ccccc2Cl)ccc1O,-5.3,-16.4,56.6*,-4.4,8.2,-2.8,+
COc1ccc(/C=c2\s/c(=C\C(=O)C(C)(C)C)[nH]c2=O)cc1O,-4.2,-18.6,70.9*,u,6.8,-36.9,+
N#C/C(=C\c1c(N2CCN(c3ccccc3)CC2)nc2ccccn2c1=O)S(=O)(=O)c1ccccc1,x,x,x,-3.4,x,x,x
CC(C)(C)n1nc(-c2ccc(Cl)cc2)c2c(N)ncnc21,-5.8,-2.7,104.7*,u,-6.5,-3.5,+
Cc1ccc(-n2c(C)nc3c(cnn3-c3ccc(F)cc3)c2=O)cc1C,-4.3,-4.1,1.2,-2.5,2.8,-1.9,x
O=C(O)c1cccc(N/N=C/c2cccnc2)c1,-1.7,-19.6,19.2,34.3*,3.8,2.1,x
O=C1OC(c2cccs2)=N/C1=C/c1ccc(-c2cccc(C(=O)O)c2)o1,14.4,1.4,115.8*,x,0.8,16.3,x
CCCC(=O)Nc1nn(CCC)c2nc3ccccc3cc12,7.7,3.4,14.1,7.6,-1.5,3.8,x
CC(=O)OCC1=C(C(=O)O)N2C(=O)C(NC(=O)CCn3nc(C(F)(F)F)c(Br)c3C3CC3)C2SC1 (configuration not stated),1.6,9.7,59.9*,3.8,4.0,1.3,i
CCc1nc(SCC(=O)Nc2ccc3c(c2)OCCO3)c2oc3ccccc3c2n1,-4.5,-14.4,88.3*,2.2,-2.0,-10.5,i
Cc1ccc(S(=O)(=O)NCC(C)NC(=O)CN2CCOCC2)cc1 (configuration not stated),x,x,x,-1.5,x,x,x
COc1ccc(NC(=O)c2cc([N+](=O)[O-])ccc2O)cc1,-2.3,-17.7,52.5*,-3.6,-13.9,1.1,i
N#Cc1ccc(CSc2nnc(NC(=O)c3ccc(=O)[nH]c3)s2)cc1,0.5,-51.9,0.3,u,7.9,-1.4,x
COc1ccc(CN(C(=O)c2ccco2)c2ccc(Br)cc2)cc1OC,-1.0,-4.0,-0.4,0.0,-2.7,-43.7,x
COc1ccc(-c2coc3c(C)c4oc(=O)c(CCC(=O)O)c(C)c4cc23)cc1,x,x,x,1.9,x,x,x
CC(C)(C)CC(C)(C)c1ccc(OCC(=O)N/N=C/c2ccc(S(=O)(=O)O)o2)cc1,5.1,20.6,56.8*,0.7,1.1,-5.3,+
N#Cc1c2nc3ccccc3nc2n2cc(NC(=O)c3ccc(F)cc3)ccc12,-29.9,7.0,72.2*,x,2.8,-66.4,i
O=C(O)c1ccc2c(=O)n3c(nc2c1)/C(=C/c1ccccc1OC(F)F)CC3,x,x,x,0.1,x,x,x
CC1(CCc2ccccc2)NC(=O)N(CC(=O)N2CCCCCC2)C1=O (configuration not stated),x,x,x,-2.8,x,x,x
CC(=O)c1cc2c(cc1N/C(=N/S(=O)(=O)c1ccc(C)cc1)c1ccccc1)OCO2,-0.2,37.4,-2.4,23.5*,-5.0,-0.9,x
c1ccc(COc2ccc(Nc3ncnc4nc[nH]c34)cc2)cc1,0.2,-5.6,68.5*,-2.4,-2.9,-3.0,+

# Assay outcomes deposited in PubChem BioAssay by several laboratories.
